{"source": "paper PMC6378121", "about": "(Bioorganic chemistry, 2018)", "key": {"[1]": {"target": "PARP-1 (Homo sapiens, UniProt P09874)", "sequence (P09874 whole entry)": "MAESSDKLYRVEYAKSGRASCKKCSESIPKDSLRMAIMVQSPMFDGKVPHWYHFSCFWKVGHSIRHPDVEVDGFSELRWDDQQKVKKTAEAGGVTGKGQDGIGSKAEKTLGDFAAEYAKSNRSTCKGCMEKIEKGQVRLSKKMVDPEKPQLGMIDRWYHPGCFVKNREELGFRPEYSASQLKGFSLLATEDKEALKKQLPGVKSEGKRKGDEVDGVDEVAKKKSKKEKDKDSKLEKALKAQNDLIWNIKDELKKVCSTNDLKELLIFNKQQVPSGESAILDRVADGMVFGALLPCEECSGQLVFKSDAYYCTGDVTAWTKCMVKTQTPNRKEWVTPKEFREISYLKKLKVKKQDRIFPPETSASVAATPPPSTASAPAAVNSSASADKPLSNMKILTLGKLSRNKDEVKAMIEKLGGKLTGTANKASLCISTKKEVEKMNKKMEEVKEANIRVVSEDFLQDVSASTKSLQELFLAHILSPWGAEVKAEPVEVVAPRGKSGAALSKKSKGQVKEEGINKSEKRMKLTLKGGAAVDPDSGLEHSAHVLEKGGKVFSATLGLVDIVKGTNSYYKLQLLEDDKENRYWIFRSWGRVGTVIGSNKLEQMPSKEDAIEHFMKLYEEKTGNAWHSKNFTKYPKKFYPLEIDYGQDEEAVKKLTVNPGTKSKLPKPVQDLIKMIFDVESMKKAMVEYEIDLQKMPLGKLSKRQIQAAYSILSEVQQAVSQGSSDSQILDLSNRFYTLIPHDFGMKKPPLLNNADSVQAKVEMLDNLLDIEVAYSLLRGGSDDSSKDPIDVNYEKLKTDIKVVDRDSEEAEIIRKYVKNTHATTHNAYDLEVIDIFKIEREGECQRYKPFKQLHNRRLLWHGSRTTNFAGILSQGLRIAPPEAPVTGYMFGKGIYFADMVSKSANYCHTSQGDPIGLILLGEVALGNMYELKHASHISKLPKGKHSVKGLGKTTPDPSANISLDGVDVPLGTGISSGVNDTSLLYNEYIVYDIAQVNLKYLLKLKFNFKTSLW", "experiment": "PARP-1 radioligand binding assay with [125I]KX1 in OVCAR8 cells", "summary_of_the_method": "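OVCAR8 ovarian cancer cells (BRCA1 methylated) seeded at 40,000 cells/well 24 h before the assay. Test compound diluted in RPMI (100 μM–0.064 nM), added with the [125I]KX1 radioligand, equilibrated 1 hr, then washed with PBS. Wells counted on a gamma counter. IC50 from non-linear sigmoidal dose-response fit, n=3; dose ranges were adjusted between repeats.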"}, "[2]": {"target": "recombinant human P-gp (Homo sapiens, UniProt P08183)", "sequence (P08183 whole entry)": "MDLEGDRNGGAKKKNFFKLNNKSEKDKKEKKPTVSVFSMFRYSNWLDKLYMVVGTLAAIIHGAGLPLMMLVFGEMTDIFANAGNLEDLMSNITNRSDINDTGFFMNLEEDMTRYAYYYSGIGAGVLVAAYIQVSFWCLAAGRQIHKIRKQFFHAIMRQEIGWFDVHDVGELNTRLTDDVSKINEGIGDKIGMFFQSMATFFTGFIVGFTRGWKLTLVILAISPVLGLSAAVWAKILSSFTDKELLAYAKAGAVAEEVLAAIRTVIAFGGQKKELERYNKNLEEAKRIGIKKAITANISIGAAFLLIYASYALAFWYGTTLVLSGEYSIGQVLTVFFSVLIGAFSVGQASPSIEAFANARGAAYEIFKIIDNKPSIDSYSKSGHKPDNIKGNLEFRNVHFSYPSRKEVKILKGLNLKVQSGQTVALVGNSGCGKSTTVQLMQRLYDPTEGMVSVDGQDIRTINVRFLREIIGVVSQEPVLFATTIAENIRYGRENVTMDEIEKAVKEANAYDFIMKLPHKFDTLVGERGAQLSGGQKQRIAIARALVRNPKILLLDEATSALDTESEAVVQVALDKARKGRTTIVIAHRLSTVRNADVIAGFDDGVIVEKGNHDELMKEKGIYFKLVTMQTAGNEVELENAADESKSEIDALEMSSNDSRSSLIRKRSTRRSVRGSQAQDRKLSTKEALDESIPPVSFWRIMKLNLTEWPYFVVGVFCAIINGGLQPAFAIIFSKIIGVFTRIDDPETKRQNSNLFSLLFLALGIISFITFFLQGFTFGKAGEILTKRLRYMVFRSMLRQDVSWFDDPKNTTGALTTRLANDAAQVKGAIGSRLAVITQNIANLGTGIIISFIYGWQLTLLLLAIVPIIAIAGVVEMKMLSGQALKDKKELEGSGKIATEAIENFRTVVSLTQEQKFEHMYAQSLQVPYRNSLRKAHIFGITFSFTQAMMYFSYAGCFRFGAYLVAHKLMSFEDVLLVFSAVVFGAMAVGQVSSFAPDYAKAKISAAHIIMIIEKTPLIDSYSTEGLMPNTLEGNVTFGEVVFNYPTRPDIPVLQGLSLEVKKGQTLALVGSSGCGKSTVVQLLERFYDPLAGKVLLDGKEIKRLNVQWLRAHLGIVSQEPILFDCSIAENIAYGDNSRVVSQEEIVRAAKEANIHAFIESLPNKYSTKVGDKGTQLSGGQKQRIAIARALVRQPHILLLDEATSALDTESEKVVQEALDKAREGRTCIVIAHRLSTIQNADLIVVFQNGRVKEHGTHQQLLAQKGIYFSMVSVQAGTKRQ", "experiment": "Pgp-Glo assay", "conditions": "for Luminescence from unmetabolized ATP (P-gp ATPase stimulation or inhibition): 20 μM compound, 5 mM ATP, 1 hr at 37°C, normalized to Na3VO4"}, "[3]": {"test_system": "P-gp", "conditions": "cited from earlier work"}}, "note": "Read-outs that look alike come from different tables or passages of the source.", "data": [{"compound": "O=C(c1cc(Cc2n[nH]c(=O)c3ccccc23)ccc1F)N1CC(OCCF)C1", "note": "[Compound 9b, 4-(4-fluoro-3-(3-(2-fluoroethoxy)azetidine-1-carbonyl)benzyl)phthalazin-1(2H)-one]", "values": [{"measurement": "IC50", "setting": "[1]", "value": "7.5 ± 1.1", "unit": "nM"}]}, {"compound": "O=C(c1cc(Cc2n[nH]c(=O)c3ccccc23)ccc1F)N1CCC(c2ccc(F)cc2)CC1", "note": "[Compound 11b, 4-(4-fluoro-3-(4-(4-fluorophenyl)piperidine-1-carbonyl)benzyl)phthalazin-1(2H)-one]", "values": [{"measurement": "IC50", "setting": "[1]", "value": 1.3, "unit": "nM"}, {"measurement": "Luminescence from unmetabolized ATP (P-gp ATPase stimulation or inhibition)", "setting": "[2]", "value": "increased luminescence"}]}, {"compound": "O=C(c1cc(Cc2n[nH]c(=O)c3ccccc23)ccc1F)N1CC[C@@H](OCCF)C1", "note": "[Compound 9c, (R)-4-(4-fluoro-3-(3-(2-fluoroethoxy)pyrrolidine-1-carbonyl)benzyl)phthalazin-1(2H)-one]", "values": [{"measurement": "IC50", "setting": "[1]", "value": "10.1 ± 1.1", "unit": "nM"}]}, {"compound": "COC1CCN(C(=O)c2cc(Cc3n[nH]c(=O)c4ccccc34)ccc2F)CC1", "note": "[Compound 2, AZD2461]", "values": [{"measurement": "P-gp substrate status", "setting": "[3]", "value": "weak P-gp substrates"}, {"measurement": "P-gp substrate status", "setting": "[3]; listed as AZD2461", "value": "poor P-gp substrate"}]}, {"compound": "O=C(c1cc(Cc2n[nH]c(=O)c3ccccc23)ccc1F)N1CC2(CC(OCCF)C2)C1", "note": "[Compound 9a, 4-(4-fluoro-3-(6-(2-fluoroethoxy)-2-azaspiro[3.3]heptane-2-carbonyl)benzyl)phthalazin-1(2H)-one]", "values": [{"measurement": "IC50", "setting": "[1]", "value": "10.7 ± 1.1", "unit": "nM"}]}, {"compound": "O=C(c1cc(Cc2n[nH]c(=O)c3ccccc23)ccc1F)N1CC2(C1)CN(c1ccc(F)cc1)C2", "note": "[Compound 14, 4-(4-fluoro-3-(6-(4-fluorophenyl)-2,6-diazaspiro[3.3]heptane-2-carbonyl)benzyl)phthalazin-1(2H)-one]", "values": [{"measurement": "IC50", "setting": "[1]", "value": 0.3, "unit": "nM"}, {"measurement": "Luminescence from unmetabolized ATP (P-gp ATPase stimulation or inhibition)", "setting": "[2]", "value": "increased luminescence"}]}, {"compound": "O=C(c1cc(Cc2n[nH]c(=O)c3ccccc23)ccc1F)N1CCC(OCCF)CC1", "note": "[Compound 9e, 4-(4-fluoro-3-(4-(2-fluoroethoxy)piperidine-1-carbonyl)benzyl)phthalazin-1(2H)-one]", "values": [{"measurement": "IC50", "setting": "[1]", "value": "3.9 ± 1.2", "unit": "nM"}, {"measurement": "Luminescence from unmetabolized ATP (P-gp ATPase stimulation or inhibition)", "setting": "[2]", "value": "increased luminescence"}, {"measurement": "P-gp substrate status", "setting": "[2]; authors' conclusion from the P-gp assay", "value": "weak substrate for P-gp"}]}, {"compound": "C[C@]1(c2nc3c(C(N)=O)cccc3[nH]2)CCCN1", "note": "[veliparib]", "values": [{"measurement": "P-gp substrate status", "setting": "[3]", "value": "weak P-gp substrates"}]}, {"compound": "O=C(c1cc(Cc2n[nH]c(=O)c3ccccc23)ccc1F)N1CCN(C(=O)C2CC2)CC1", "note": "[olaparib]", "values": [{"measurement": "P-gp substrate status", "setting": "[3]", "value": "known substrates for P-gp"}]}, {"compound": "[Na+].[Na+].[Na+].[O]=[V]([O-])([O-])[O-]", "note": "[Na3VO4, reference compound]", "values": [{"measurement": "Luminescence from unmetabolized ATP (P-gp ATPase stimulation or inhibition)", "setting": "[2]", "value": "increased luminescence"}]}, {"compound": "C[C@]12CCCN1CC1=NNC(=O)c3cc(F)cc4[nH]c2c1c34", "note": "[BGB-290]", "values": [{"measurement": "P-gp substrate status", "setting": "[3]", "value": "weak P-gp substrates"}]}, {"compound": "O=C(c1cc(Cc2n[nH]c(=O)c3ccccc23)ccc1F)N1CC[C@H](OCCF)C1", "note": "[Compound 9d, (S)-4-(4-fluoro-3-(3-(2-fluoroethoxy)pyrrolidine-1-carbonyl)benzyl)phthalazin-1(2H)-one]", "values": [{"measurement": "IC50", "setting": "[1]", "value": 6.8, "unit": "nM"}]}, {"compound": "O=C(c1cc(Cc2n[nH]c(=O)c3ccccc23)ccc1F)N1CC2(CC(c3ccc(F)cc3)C2)C1", "note": "[Compound 17, 4-(4-fluoro-3-(6-(4-fluorophenyl)-2-azaspiro[3.3]heptane-2-carbonyl)benzyl)phthalazin-1(2H)-one]", "values": [{"measurement": "IC50", "setting": "[1]", "value": 2.8, "unit": "nM"}, {"measurement": "Luminescence from unmetabolized ATP (P-gp ATPase stimulation or inhibition)", "setting": "[2]", "value": "increased luminescence"}]}, {"compound": "O=C(c1cc(Cc2n[nH]c(=O)c3ccccc23)ccc1F)N1CCCC(OCCF)CC1", "note": "(stereo not drawn) [Compound 9f, 4-(4-fluoro-3-(4-(2-fluoroethoxy)azepane-1-carbonyl)benzyl)phthalazin-1(2H)-one]", "values": [{"measurement": "IC50", "setting": "[1]", "value": "5.6 ± 1.1", "unit": "nM"}]}, {"compound": "O=C(c1cc(Cc2n[nH]c(=O)c3ccccc23)ccc1F)N1CCN(c2ccc(F)cc2)CC1", "note": "[Compound 11a, 4-(4-fluoro-3-(4-(4-fluorophenyl)piperazine-1-carbonyl)benzyl)phthalazin-1(2H)-one]", "values": [{"measurement": "IC50", "setting": "[1]", "value": "0.6 ± 1.2", "unit": "nM"}]}]}
